Measurements taken from ChEMBL document CHEMBL3421595, “Design and Synthesis of New α-Naphthoflavones as Cytochrome P450 (CYP) 1B1 Inhibitors To Overcome Docetaxel-Resistance Associated with CYP1B1 Overexpression” (J Med Chem, 2015).

Key:
[1] = organism: Homo sapiens; assay: Selectivity index, ratio of IC50 for human CYP1A2 to IC50 for human CYP1B1
In short: (§1)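 Recombinant human CYP1B1, 1A1 and 1A2 in a standard EROD assay. 7-Ethoxyresorufin fixed at 150 nM. NADPH regeneration system: 1.3 mM NADP+, 3.3 mM G-6-P, 0.5 U/mL G6-PD. Incubation time 35 min for CYP1B1, 15 min for 1A1 and 50 min for 1A2. Resorufin fluorescence read at ex 545 / em 590 nm. IC50 by Probit analysis; selectivity taken as the ratio of IC50 values.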

[2] = molecular target: T1, Cytochrome P450 1A1 (Homo sapiens, UniProt P04798); assay: Inhibition of human CYP1A1 assessed as reduction in 7-ethoxyresorufin O-deethylation activity by fluorescence based EROD assay; assay type: ADME; in short: as §1
T1 sequence (P04798 whole entry): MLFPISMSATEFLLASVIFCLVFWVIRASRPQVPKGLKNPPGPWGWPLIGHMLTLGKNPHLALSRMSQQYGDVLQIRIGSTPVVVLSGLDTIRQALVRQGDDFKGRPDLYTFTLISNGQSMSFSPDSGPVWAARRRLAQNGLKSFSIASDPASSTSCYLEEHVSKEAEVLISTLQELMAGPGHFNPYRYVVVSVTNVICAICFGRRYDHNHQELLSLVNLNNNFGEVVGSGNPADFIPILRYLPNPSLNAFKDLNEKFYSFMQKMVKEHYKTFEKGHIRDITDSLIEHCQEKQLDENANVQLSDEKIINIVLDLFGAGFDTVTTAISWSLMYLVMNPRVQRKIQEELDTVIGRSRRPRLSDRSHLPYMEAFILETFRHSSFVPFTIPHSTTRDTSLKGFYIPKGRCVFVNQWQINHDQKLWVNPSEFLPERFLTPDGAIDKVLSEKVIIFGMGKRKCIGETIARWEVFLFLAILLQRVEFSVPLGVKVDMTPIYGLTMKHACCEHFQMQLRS

[3] = molecular target: T2, Cytochrome P450 1B1 (Homo sapiens, UniProt Q16678); assay: Inhibition of human CYP1B1 assessed as reduction in 7-ethoxyresorufin O-deethylation activity by fluorescence based EROD assay
T2 sequence (Q16678 whole entry): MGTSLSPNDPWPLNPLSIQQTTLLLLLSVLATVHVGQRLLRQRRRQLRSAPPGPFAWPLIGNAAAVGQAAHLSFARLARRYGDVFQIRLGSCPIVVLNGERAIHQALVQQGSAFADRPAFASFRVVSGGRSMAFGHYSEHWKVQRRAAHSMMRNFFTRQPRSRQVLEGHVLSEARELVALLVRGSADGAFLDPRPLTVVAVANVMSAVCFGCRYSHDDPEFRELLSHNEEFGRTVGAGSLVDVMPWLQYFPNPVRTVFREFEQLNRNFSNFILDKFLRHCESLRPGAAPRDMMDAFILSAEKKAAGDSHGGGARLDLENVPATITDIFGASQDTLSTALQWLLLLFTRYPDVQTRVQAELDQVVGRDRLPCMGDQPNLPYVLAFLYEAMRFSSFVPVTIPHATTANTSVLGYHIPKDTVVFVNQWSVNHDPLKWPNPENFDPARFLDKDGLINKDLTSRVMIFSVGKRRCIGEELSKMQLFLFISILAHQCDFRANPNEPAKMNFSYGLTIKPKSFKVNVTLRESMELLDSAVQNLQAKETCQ
In short: (§2)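 Recombinant human CYP1B1, 1A1 and 1A2 in a standard EROD assay. NADPH regeneration system: 1.3 mM NADP+, 3.3 mM G-6-P, 0.5 U/mL G6-PD. Incubation time 35 min for CYP1B1, 15 min for 1A1 and 50 min for 1A2. IC50 by Probit analysis; selectivity taken as the ratio of IC50 values.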

[4] = organism: Homo sapiens; assay: Selectivity index, ratio of IC50 for human CYP1A1 to IC50 for human CYP1B1; in short: as §1
[5] = molecular target: T3, Cytochrome P450 1A2 (Homo sapiens, UniProt P05177); assay: Inhibition of human CYP1A2 assessed as reduction in 7-ethoxyresorufin O-deethylation activity by fluorescence based EROD assay; assay type: ADME; in short: as §2
T3 sequence (P05177 whole entry): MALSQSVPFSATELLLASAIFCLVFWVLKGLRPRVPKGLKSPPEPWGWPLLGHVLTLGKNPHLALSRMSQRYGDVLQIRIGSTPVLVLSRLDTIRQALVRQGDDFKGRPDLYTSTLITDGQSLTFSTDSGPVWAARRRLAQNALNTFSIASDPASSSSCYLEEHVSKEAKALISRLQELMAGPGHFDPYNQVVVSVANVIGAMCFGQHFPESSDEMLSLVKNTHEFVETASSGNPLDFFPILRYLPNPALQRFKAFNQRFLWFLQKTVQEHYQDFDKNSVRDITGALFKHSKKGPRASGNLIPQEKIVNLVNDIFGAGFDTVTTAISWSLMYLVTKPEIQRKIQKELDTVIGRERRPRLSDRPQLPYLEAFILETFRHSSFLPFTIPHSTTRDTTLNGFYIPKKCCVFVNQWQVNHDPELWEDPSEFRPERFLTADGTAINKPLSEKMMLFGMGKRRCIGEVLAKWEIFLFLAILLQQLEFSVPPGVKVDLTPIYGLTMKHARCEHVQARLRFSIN

[6] = molecular target: T2, Cytochrome P450 1B1; assay: Potency index, ratio of IC50 for ANF to IC50 for compound against human CYP1B1 assessed as reduction in 7-ethoxyresorufin O-deethylation activity by fluorescence based EROD assay; details: read-out: Ratio IC50
In short: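 Recombinant human CYP1B1 EROD assay with 150 nM 7-ethoxyresorufin. NADPH regeneration system (1.3 mM NADP+, 3.3 mM G-6-P, 0.5 U/mL G6-PD) replaced NADPH. Incubated 35 min; resorufin fluorescence read at ex 545/em 590 nm. IC50 by Probit analysis. ANF was the positive control in the same assay, and the index divides its IC50 by the compound's IC50.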

| Compound | Ratio IC50 [1] | IC50 [2] | IC50 [3] | Ratio IC50 [4] | IC50 [5] | selectivity ratio [6] |
| --- | --- | --- | --- | --- | --- | --- |
| COc1ccc(OC)c2c1c(OC)cc1c(=O)cc(-c3cccc(Cl)c3)oc12 | 204 | 6.4 nM | 0.3 nM | 21 | 61.1 nM |  |
| COc1ccc(OC)c2c1c(OC)cc1c(=O)c(OCCCCCCCCOC(=O)CN)c(-c3cccc(F)c3)oc12 | 10 | 20.2 nM | 12.3 nM | 1.6 | 129 nM |  |
| COc1ccc(-c2cc(=O)c3cc(OC)c4c(OC)ccc(OC)c4c3o2)cc1OC | 7.7 | 11.5 nM | 2.5 nM | 4.6 | 19.3 nM |  |
| COc1ccc(OC)c2c1c(OC)cc1c(=O)c(OCCOC(=O)CN)c(-c3cccc(F)c3)oc12 | 2.9 | 13.6 nM | 19.6 nM | 0.69 | 56.2 nM |  |
| COc1ccc(OC)c2c1c(OC)cc1c(=O)c(O)c(-c3cccc(F)c3)oc12 | 88 | 66.9 nM | 0.3 nM | 223 | 26.5 nM |  |
| COc1ccc(OC)c2c1c(OC)cc1c(=O)c(O)c(-c3ccccc3)oc12 | 15 | 31.6 nM | 2.3 nM | 14 | 34.4 nM |  |
| COc1ccc(OC)c2c1c(OC)cc1c(=O)c(OCCOC(=O)[C@@H](N)C(C)C)c(-c3cccc(F)c3)oc12 | 0.6 | 192 nM | 114 nM | 1.7 | 68.3 nM |  |
| COc1ccccc1-c1cc(=O)c2cc(OC)c3c(OC)ccc(OC)c3c2o1 | 1.5 | 18.8 nM | 9 nM | 2.1 | 13.5 nM |  |
| COc1ccc(OC)c2c1c(OC)cc1c(=O)c(O)c(-c3ccc(Cl)cc3)oc12 | 17 | 26.9 nM | 5 nM | 5.4 | 83.3 nM |  |
| COc1ccc(OC)c2c1c(OC)cc1c(=O)cc(-c3ccccc3)oc12 | 81 | 4.8 nM | 0.2 nM | 24 | 16.1 nM | 6 |
| COc1ccc(OC)c2c1c(OC)cc1c(=O)c(O)c(-c3ccc(F)cc3)oc12 | 72 | 11.8 nM | 0.8 nM | 15 | 57.6 nM |  |
| COc1ccc(-c2cc(=O)c3cc(OC)c4c(OC)ccc(OC)c4c3o2)cc1 | 15 | 12.9 nM | 1.1 nM | 12 | 16.4 nM |  |
| COc1ccc(OC)c2c1c(OC)cc1c(=O)c(OCCOC(=O)[C@H](C)N)c(-c3cccc(F)c3)oc12 | 0.87 | 39.4 nM | 98.4 nM | 0.4 | 85.9 nM |  |
| COc1ccc(OC)c2c1c(OC)cc1c(=O)c(O)c(-c3cccc(Cl)c3)oc12 | 12 | 46 nM | 3.5 nM | 13 | 42.5 nM |  |
| COc1ccc(OC)c2c1c(OC)cc1c(=O)cc(-c3ccc(OCc4ccccc4)cc3)oc12 | 0.06 | 67.8 nM | 771 nM | 0.09 | 43 nM |  |
| COc1ccc(OC)c2c1c(OC)cc1c(=O)cc(-c3cccc(F)c3)oc12 | 853 | 11.5 nM |  | 267 | 36.7 nM |  |
| COc1ccc(OC)c2c1c(OC)cc1c(=O)cc(-c3ccc(O)cc3)oc12 | 0.09 | 114 nM | 643 nM | 0.18 | 58.4 nM |  |
| COc1ccc(OC)c2c1c(OC)cc1c(=O)c(O)c(-c3ccccc3Cl)oc12 | 31 | 32.9 nM | 1.6 nM | 21 | 49.6 nM |  |
| COc1ccc(OC)c2c1c(OC)cc1c(=O)cc(-c3ccc(Cl)cc3)oc12 | 139 | 1.8 nM | 0.2 nM | 9 | 27.7 nM |  |
| COc1ccc(OC)c2c1c(OC)cc1c(=O)c(OCCCCCCOC(=O)CN)c(-c3cccc(F)c3)oc12 | 1.7 | 36.2 nM | 68.8 nM | 0.53 | 120 nM |  |
| COc1ccc(OC)c2c1c(OC)cc1c(=O)c(OCCCCOC(=O)CN)c(-c3cccc(F)c3)oc12 | 3.3 | 70.2 nM | 37 nM | 1.9 | 122 nM |  |
| COc1ccc(OC)c2c1c(OC)cc1c(=O)cc(-c3ccccc3O)oc12 | 0.8 | 12.1 nM | 62.9 nM | 0.19 | 50.6 nM |  |
| COc1ccc(OC)c2c1c(OC)cc1c(=O)cc(-c3ccccc3Cl)oc12 | 53 | 19.2 nM | 1.1 nM | 17.5 | 58 nM |  |
| COc1ccc(OC)c2c1c(OC)cc1c(=O)cc(-c3ccccc3F)oc12 | 111 | 5.9 nM | 0.2 nM | 29.5 | 22.1 nM |  |
| COc1ccc(OC)c2c1c(OC)cc1c(=O)cc(-c3ccc(OCc4ccccc4)c(OCc4ccccc4)c3)oc12 |  | 535 nM | > 100000 nM |  | 96.9 nM |  |
| COc1ccc(OC)c2c1c(OC)cc1c(=O)c(O)c(-c3ccccc3F)oc12 | 25 | 27.5 nM | 1.2 nM | 23 | 29.4 nM |  |
| COc1ccc(OC)c2c1c(OC)cc1c(=O)cc(-c3ccc(F)cc3)oc12 | 51 | 9.8 nM | 0.3 nM | 33 | 15.4 nM |  |
| COc1cc(-c2cc(=O)c3cc(OC)c4c(OC)ccc(OC)c4c3o2)cc(OC)c1OC | 2.4 | 22.5 nM | 9.8 nM | 2.3 | 23.5 nM |  |
